Source: ChEMBL document CHEMBL1124597, “Quinones. 4. Novel eicosanoid antagonists: synthesis and pharmacological evaluation” (J Med Chem, 1989)

Assays:
[1] = species on record: Oryctolagus cuniculus; test: In vitro percent inhibition against U-44,069 (10e-7 M) induced contraction of rabbit aorta at 10e-5 M concentration.; assay type: functional
In short: (§1)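 Rabbit aortic strips (2-3 mm × 3 cm) in Krebs-Henseleit, 37 °C, 95% O2/5% CO2, 2 g resting tension, isometric recording. Drugs (final 10⁻⁵ to 10⁻⁸ M, 0.01% DMSO) added 10 min before U-44069 (2-6 nM, about 50% of the 30 mM KCl contraction). Percent inhibition, or concentration reducing contraction by 50%; duplicate means.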

[2] = species on record: Oryctolagus cuniculus; test: In vitro percent inhibition against U-44,069 (10e-7 M) induced contraction of rabbit aorta at 10e-6 M concentration; assay type: functional; in short: as §1
[3] = species on record: Oryctolagus cuniculus; test: In vitro concentration that reduced U-44069-induced contraction of the rabbit aorta by 50%; assay type: functional; in short: as §1
[4] = species on record: Oryctolagus cuniculus; test: Percent inhibition of compound against U-44,069 (10e-7 M) induced contraction of rabbit aorta at 3*10e-8 M concentration; assay type: functional; in short: as §1
[5] = species on record: Oryctolagus cuniculus; test: In vitro percent inhibition against U-44,069 (10e-7 M) induced contraction of rabbit aorta at 10e-7 M concentration; assay type: functional; in short: as §1
[6] = system: Cavia porcellus; test: In vivo percentage of inhibition against LTD -induced bronchoconstriction in guinea pig at a concentration of 5 mg/kg after 1 hour of oral administration; assay type: functional
In short: (§2)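 Urethane-anesthetized (1.5 g/kg ip) guinea pigs given gallamine (1 mg/kg iv); bronchoconstriction measured by Konzett-Rössler overflow. Challenge was U-46619, LTD4 or PAF at 10 μg/kg iv, or IgG1-mediated in animals sensitized ip with egg albumin (1 mg/kg)/FCA and used 3 weeks later. Drug given orally in 5% gum arabic 1 h before challenge; n = 8. ID50 = dose giving 50% inhibition.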

[7] = species on record: Cavia porcellus; test: In vitro concentration that reduced U-44069-induced aggregation of guinea pig platelets by 50%; assay type: functional
In short: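 PRP from conscious male guinea pigs, blood taken by cardiac puncture into 3.15% citrate (1:9); platelets adjusted to 450 000/μL. PRP preincubated 2 min at 37 °C, then incubated 2 min with U-44069 at a concentration giving submaximal aggregation. IC50 = antagonist concentration reducing aggregation by 50%.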

[8] = system: Cavia porcellus; test: In vivo percentage of inhibition against U-46619-induced bronchoconstriction in guinea pig at a concentration of 1.25 mg/kg after 1 hour of oral administration; assay type: functional; in short: as §2
[9] = system: Cavia porcellus; test: In vivo percentage of inhibition against U-46619 -induced bronchoconstriction in guinea pig at a concentration of 0.31 mg/kg after 1 hour of oral administration; assay type: functional
In short: (§3)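 Guinea pigs were challenged iv with LTD4, PAF or U-46619, each at 10 µg/kg. Bronchoconstriction was measured by the Konzett-Rössler overflow method, as for the sensitized animals (urethane 1.5 g/kg ip, gallamine 1 mg/kg iv). Drug suspended in 5% gum arabic was dosed orally 1 h before spasmogen; eight animals per group; percent inhibition of bronchoconstriction.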

[10] = system: Cavia porcellus; test: In vivo percentage of inhibition against LTD -induced bronchoconstriction in guinea pig at a concentration of 0.08 mg/kg after 1 hour of oral administration; assay type: functional; in short: as §2
[11] = species on record: Oryctolagus cuniculus; test: In vitro concentration that reduced U-44069-induced contraction of the rabbit aorta; assay type: functional; settings: read-out: pA2 (converted); in short: as §1
[12] = system: Cavia porcellus; test: In vivo percentage of inhibition against U-46619 -induced bronchoconstriction in guinea pig at a concentration of 0.08 mg/kg after 1 hour of oral administration; assay type: functional; in short: as §2
[13] = system: Cavia porcellus; test: In vivo percentage of inhibition against LTD -induced bronchoconstriction in guinea pig at a concentration of 0.31 mg/kg after 1 hour of oral administration; assay type: functional; in short: as §3
[14] = system: Cavia porcellus; test: In vivo percentage of inhibition against LTD -induced bronchoconstriction in guinea pig at a concentration of 1.25 mg/kg after 1 hour of oral administration; assay type: functional; in short: as §2
[15] = species on record: Cavia porcellus; test: In vitro concentration that reduced U-46619-induced contraction of guinea pig lung; settings: read-out: pA2 (converted)
[16] = system: Cavia porcellus; test: In vivo percentage of inhibition against U-46619 -induced bronchoconstriction in guinea pig at a concentration of 5 mg/kg after 1 hour of oral administration.; assay type: functional; in short: as §2
[17] = system: Cavia porcellus; test: In vivo percentage of inhibition against LTD -induced bronchoconstriction in guinea pig at a concentration of 20 mg/kg after 1 hour of oral administration; assay type: functional; in short: as §2
[18] = system: Cavia porcellus; test: In vivo percentage of inhibition against U-46619-induced bronchoconstriction in guinea pig at a concentration of 20 mg/kg when after 1 hour of oral administration; assay type: functional; in short: as §2
[19] = system: Cavia porcellus; test: In vivo percentage of inhibition against IgG1 -induced bronchoconstriction in guinea pig at a concentration of 5 mg/kg after 1 hour of oral administration; assay type: functional; in short: as §2
[20] = system: Cavia porcellus; test: In vivo percentage of inhibition against IgG1 -induced bronchoconstriction in guinea pig at a concentration of 0.31 mg/kg after 1 hour of oral administration; assay type: functional
In short: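 Guinea pigs sensitized ip with egg albumin (1 mg/kg) emulsified in Freund's complete adjuvant. Three weeks later, animals whose sera at 1:1000 gave a positive 3-h passive cutaneous anaphylaxis were used. Under urethane (1.5 g/kg ip) and gallamine (1 mg/kg iv), IgG1-mediated bronchoconstriction was measured by Konzett-Rössler overflow. Drug in 5% gum arabic was given orally 1 h before challenge; eight animals per group.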

[21] = system: Cavia porcellus; test: In vivo inhibition against LTD-induced bronchoconstriction in guinea pig; assay type: functional; settings: read-out: ID50 (the source's name); in short: as §2
[22] = system: Cavia porcellus; test: In vivo inhibition against IgG1-induced bronchoconstriction in guinea pig; assay type: functional; settings: read-out: ID50 (the source's name); in short: as §2
[23] = system: Cavia porcellus; test: In vivo percentage of inhibition against PAF-induced bronchoconstriction in guinea pig at a concentration of 5 mg/kg after 1 hour of oral administration; assay type: functional; in short: as §2
[24] = system: Cavia porcellus; test: In vivo percentage of inhibition against IgG1 -induced bronchoconstriction in guinea pig at a concentration of 1.25 mg/kg after 1 hour of oral administration; assay type: functional; in short: as §2
[25] = species on record: Cavia porcellus; test: In vitro concentration that reduced U-46619-induced contraction of guinea pig lung; settings: read-out: pA2 (converted); remark: listed apart in the source
[26] = system: Cavia porcellus; test: In vivo inhibition against U-46619-induced bronchoconstriction in guinea pig; assay type: functional; settings: read-out: ID50 (the source's name); in short: as §2
[27] = system: Cavia porcellus; test: In vivo percentage of inhibition against PAF-induced bronchoconstriction in guinea pig at a concentration of 1.25 mg/kg after 1 hour of oral administration; assay type: functional; in short: as §2
[28] = system: Cavia porcellus; test: In vivo percentage of inhibition against PAF -induced bronchoconstriction in guinea pig at a concentration of 0.31 mg/kg after 1 hour of oral administration; assay type: functional; in short: as §3

In the case of CCCCCCC(C1=C(C)C(=O)C(C)=C(C)C1=O)c1ccccc1 (stereo unspecified), the Inhibition [1] is reported as 25%.

For CC1=C(C)C(=O)C(C(CCCCCCO)c2ccccc2)=C(C)C1=O (stereo unspecified), the Inhibition [1] was 0%.

For CC1=C(C)C(=O)C(C(CCCCCCCC(=O)O)c2ccccc2)=C(C)C1=O (stereo unspecified), the Inhibition [1] was 94%, the Inhibition [2] was 0% and the IC50 [3] was 3.4 µM.

With CC1=C(C)C(=O)C(C(CCCCCC(=O)O)c2ccc(F)cc2)=C(C)C1=O (stereo unspecified) the Inhibition [1] was 100%, the Inhibition [4] was 20% and the Inhibition [2] was 100%. For the same molecule, the IC50 [3] was 0.048 µM and the Inhibition [5] was 96%.

CC1=C(C)C(=O)C(C(CCCCCC(=O)NC(C)c2ccccc2)c2ccccc2)=C(C)C1=O (stereo unspecified) showed an Inhibition [1] of 33%.

In the case of CC1=C(C)C(=O)C(C(CCCCCCC(=O)O)c2ccccc2)=C(C)C1=O (stereo unspecified), the Inhibition [1] is reported as 98%, the Inhibition [2] is reported as 0% and the IC50 [3] is reported as 3.2 µM.

In the case of CC1=C(C)C(=O)C(C(CCCCCC(=O)NC(C)C)c2ccccc2)=C(C)C1=O (stereo unspecified), the Inhibition [1] is reported as 8%.

CC1=C(C)C(=O)C(C(CCCCC(=O)O)c2ccccc2)=C(C)C1=O (stereo unspecified) was tested, and the Inhibition [1] was 63%.

With CC1=C(C)C(=O)C(C(CCCC(=O)O)c2ccccc2)=C(C)C1=O (stereo unspecified) the Inhibition [1] was 24%.

Work on CC1=C(C)C(=O)C(C(CCc2cccc(C(=O)O)c2)c2ccccc2)=C(C)C1=O (stereo unspecified) yielded an Inhibition [1] of 89% and an Inhibition [2] of 0%.

Molecule CC1=C(C)C(=O)C([C@H](CCCCCC(=O)O)c2ccccc2)=C(C)C1=O has an inhibition in vivo at 5 mg/kg [6] of 80%, an IC50 [7] of 0.12 µM and an inhibition in vivo at 1.25 mg/kg [8] of 93%. It also gave an inhibition in vivo at 0.31 mg/kg [9] of 75%, an inhibition in vivo at 0.08 mg/kg [10] of 12% and a Kb [11] of 0.00251 µM. It also gave an inhibition in vivo at 0.08 mg/kg [12] of 72%, an inhibition in vivo at 0.31 mg/kg [13] of 85% and an inhibition in vivo at 1.25 mg/kg [14] of 85%. It also gave a Kb [15] of 0.00158 µM.

CC1=C(C)C(=O)C([C@@H](CCCCCC(=O)O)c2ccccc2)=C(C)C1=O was tested, and the inhibition in vivo at 5 mg/kg [6] was 27%, the IC50 [7] was 13 µM and the inhibition in vivo at 5 mg/kg [16] was 47%. For the same molecule, the inhibition in vivo at 20 mg/kg [17] was 65%, the Kb [11] was 0.229 µM and the inhibition in vivo at 20 mg/kg [18] was 68%. The Kb [15] was 0.295 µM.

Work on CC1=C(C)C(=O)C(CCCCCCC(=O)O)=C(C)C1=O yielded an Inhibition [1] of 8%.

For CC1=C(C)C(=O)C(C(CCCCCC(=O)O)c2ccc(Br)cc2)=C(C)C1=O (stereo unspecified), the Inhibition [1] was 94%, the Inhibition [2] was 36% and the IC50 [3] was 1.7 µM.

Molecule CC1=C(C)C(=O)C(C(CCCCCC(=O)O)c2ccc(Cl)cc2)=C(C)C1=O (stereo unspecified) has an Inhibition [1] of 100%, an Inhibition [2] of 91% and an IC50 [3] of 0.28 µM. It also gave an Inhibition [5] of 17%.

With CC1=C(C)C(=O)C(C(CCCCCC(=O)O)c2ccc(C(C)C)cc2)=C(C)C1=O (stereo unspecified) the Inhibition [1] was 4%.

In the case of CC1=C(C)C(=O)C(C(CCCCCC(=O)O)c2cccs2)=C(C)C1=O (stereo unspecified), the Inhibition [1] is reported as 100%, the Inhibition [2] is reported as 65% and the IC50 [3] is reported as 0.76 µM. It also gave an Inhibition [5] of 0%.

COC1=C(OC)C(=O)C(C(CCCCCC(=O)O)c2ccccc2)=C(C)C1=O (stereo unspecified) gave an Inhibition [1] of 0%.

For COC1=C(OC)C(=O)C(C(CCCCCC(=O)O)c2ccc(F)cc2)=C(C)C1=O (stereo unspecified), the Inhibition [1] was 99%, the Inhibition [2] was 0% and the IC50 [3] was 3.2 µM.

Work on CC1=C(C)C(=O)C(C(CCCCCC(=O)O)c2ccccc2)=C(C)C1=O (stereo unspecified) [SERATRODAST] yielded an inhibition in vivo at 5 mg/kg [19] of 91%, an Inhibition [1] of 99% and an inhibition in vivo at 5 mg/kg [6] of 94%. The IC50 [7] was 0.35 µM, the inhibition in vivo at 0.31 mg/kg [20] was 71% and the inhibition in vivo at 1.25 mg/kg [8] was 90%. For the same molecule, the inhibition in vivo at 0.31 mg/kg [9] was 89%, the ED50 [21] was 0.19 mg/kg and the ED50 [22] was 0.2 mg/kg. For the same molecule, the inhibition in vivo at 5 mg/kg [23] was 85%, the inhibition in vivo at 1.25 mg/kg [24] was 85% and the inhibition in vivo at 0.08 mg/kg [10] was 24%. For the same molecule, the Kb [25] was 0.00513 µM, the ED50 [26] was 0.13 mg/kg and the inhibition in vivo at 1.25 mg/kg [27] was 94%. The Inhibition [2] was 99%, the IC50 [3] was 0.1 µM and the Inhibition [5] was 49%. It also gave a Kb [11] of 0.00525 µM, an inhibition in vivo at 0.08 mg/kg [12] of 31% and an inhibition in vivo at 0.31 mg/kg [28] of 66%. For the same molecule, the inhibition in vivo at 0.31 mg/kg [13] was 58% and the inhibition in vivo at 1.25 mg/kg [14] was 77%.
